# Measured values published in ChEMBL document CHEMBL1136742, “New isomeric azine-bridged dinuclear platinum(II) complexes circumvent cross-resistance to cisplatin” (J Med Chem, 2003).
# Tests used:
# Assay type in all cases: functional, cell-based
# WiDr = test: In vitro cytotoxicity against human tumor WIDR cell line (colon cancer)
# Summary of the method: (§1)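 Cells kept in log-phase culture in RPMI 1640 with Hepes and phenol red, 10% FCS, penicillin 100 IU/mL and streptomycin 100 µg/mL. Complexes dissolved in water and diluted in full medium, then added after 48 h preincubation in 96-well plates. Incubation 120 h at 37 °C, 8.5% CO2. IC50 read by sulforhodamine-B microculture test.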
# NCI-H226 = test: In vitro cytotoxicity against human tumor H226 cell line (nonsmall cell lung cancer); summary of the method: as §1
# IGROV-1 = test: In vitro cytotoxicity against human tumor IGROV cell line (ovarian cancer); summary of the method: as §1
# A498 = test: In vitro cytotoxicity against human tumor A498 cell line (renal cancer); summary of the method: as §1
# EVSA-T = test: In vitro cytotoxicity against human tumor EVSA-T cell line (breast cancer); summary of the method: as §1
# MCF7 = test: In vitro cytotoxicity against human tumor MCF-7 cell line (breast cancer); summary of the method: as §1
# L1210 [1] = test: In vitro cytotoxicity against mouse tumor L1210 cell line (sensitive to Cisplatin)
# Summary of the method: (§2)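 Suspension culture in RPMI 1640 with 10% heat-inactivated fetal calf serum, no antibiotics, 37 °C, 5% CO2. Cells seeded at 10^5 cells/mL in 96-well plates and exposed 48 h to a range of platinum complex concentrations. MTT added, 4 h at 37 °C, then wash with PBS. Dye taken up in 2-propanol, absorbance read at 570 nm. IC50 taken as 50% absorbance drop versus drug-free control.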
# M19-MEL = test: In vitro cytotoxicity against human tumor M19 cell line (melanoma cancer); summary of the method: as §1
# L1210 [2] = test: Ratio of in vitro cytotoxicity against mouse tumor L1210 cell line (resistant to Cisplatin) to that of sensitive L1210 cell line
# Summary of the method: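 Resistant and sensitive L1210 cells in suspension culture, RPMI 1640 with 10% heat-inactivated FCS, no antibiotics, 37 °C, 5% CO2. Cells seeded at 10^5 cells/mL and exposed 48 h to platinum complexes. MTT read at 570 nm after solubilizing in 2-propanol. IC50 is 50% absorbance drop versus control; ratio is resistant IC50 over sensitive IC50.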
# L1210 [3] = test: In vitro cytotoxicity against mouse tumor L1210 cell line (resistant to Cisplatin); summary of the method: as §2
Substance,IC50 (WiDr) [µM],IC50 (NCI-H226) [µM],IC50 (IGROV-1) [µM],IC50 (A498) [µM],IC50 (EVSA-T) [µM],IC50 (MCF7) [µM],IC50 (L1210 [1]) [µM],IC50 (M19-MEL) [µM],Ratio (L1210 [2]),IC50 (L1210 [3]) [µM]
CISPLATIN [listing 1 of 2 here],3.2,10.9,0.6,7.5,1.4,2.3,2.2,1.9,,
CISPLATIN [listing 2 of 2 here],,,,,,,,,6.6,
[{cis-Pt(NH3)2Cl}2(-pdn)](NO3)2 [listing 1 of 2 here],13.3,> 85.2,0.2,53,> 85.2,23,5.7,7.2,,21.3
[{cis-Pt(NH3)2Cl}2(-pdn)](NO3)2 [listing 2 of 2 here],,,,,,,,,3.7,
[{cis-Pt(NH3)2Cl}2(-pzn)](NO3)2 [listing 1 of 2 here],2.4,> 85.2,1,63.5,47,17,1,20.9,,3.5
[{cis-Pt(NH3)2Cl}2(-pzn)](NO3)2 [listing 2 of 2 here],,,,,,,,,3.5,
[{cis-Pt(NH3)2Cl}2(-pzn)]Cl2 [listing 1 of 2 here],2,> 91.9,0.8,54.1,42.5,15.5,1.2,21.4,,2.5
[{cis-Pt(NH3)2Cl}2(-pzn)]Cl2 [listing 2 of 2 here],,,,,,,,,2.1,
